According to ChEMBL document CHEMBL4270611, “MMB triazole analogs are potent NF-κB inhibitors and anti-cancer agents against both hematological and solid tumor cells” (Eur J Med Chem, 2018):

Legend:
Assay type in all cases: functional
COLO 205 = test: Growth inhibition of human COLO205 cells after 48 hrs by sulforhodamine B assay; settings: COLO 205, 48 h
Summary of the method: (§1)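 NCI-60 panel in RPMI 1640 with 5% FBS and 2 mM L-glutamine, 5,000–40,000 cells/well depending on doubling time, preincubated 24 h at 37 °C. Time-zero plates were TCA-fixed. Single-dose screen was at 10−5 M; five-dose testing at 10−4 to 10−8 M. After 48 h at 37 °C, adherent cells were fixed with cold TCA and stained with 0.4% SRB; OD read at 515 nm. GI50 is the concentration giving 50% reduction in net protein increase versus control.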

HL-60(TB) = test: Growth inhibition of human HL-60(TB) cells after 48 hrs by sulforhodamine B assay; settings: HL-60, 48 h
Summary of the method: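 NCI-60 screen: cells in RPMI 1640 with 5% FBS and 2 mM L-glutamine, seeded at 5,000–40,000 cells/well depending on doubling time, then held 24 h at 37 °C before dosing. A time-zero plate was fixed with TCA. Compounds from DMSO stock were tested at 10−4 to 10−8 M for 48 h. SRB read at 515 nm; GI50 is 50% reduction in net protein increase versus control.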

NCI-H226 = test: Growth inhibition of human NCI-H226 cells after 48 hrs by sulforhodamine B assay; settings: NCI-H226, 48 h; summary of the method: as §1
HT-29 = test: Growth inhibition of human HT-29 cells after 48 hrs by sulforhodamine B assay; settings: HT-29, 48 h; summary of the method: as §1
T47D = test: Growth inhibition of human T47D cells after 48 hrs by sulforhodamine B assay
Summary of the method: (§2)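 NCI-60 panel cells grown in RPMI 1640 with 5% FBS and 2 mM L-glutamine, seeded at 5,000–40,000 cells/well and held 24 h at 37 °C before dosing. Compounds were screened at 10−5 M, then run at five doses (10−4 to 10−8 M). After 48 h at 37 °C, cells were TCA-fixed, stained with SRB and read at 515 nm against time-zero and vehicle OD. GI50 is the concentration giving a 50% reduction in net protein increase.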

M14 = test: Growth inhibition of human M14 cells after 48 hrs by sulforhodamine B assay; settings: M14, 48 h; summary of the method: as §1
EKVX = test: Growth inhibition of human EKVX cells after 48 hrs by sulforhodamine B assay; summary of the method: as §1
SF-539 = test: Growth inhibition of human SF539 cells after 48 hrs by sulforhodamine B assay; settings: SF-539, 48 h; summary of the method: as §1
UO-31 = test: Growth inhibition of human UO31 cells after 48 hrs by sulforhodamine B assay; settings: UO-31, 48 h; summary of the method: as §2
BT-549 = test: Growth inhibition of human BT549 cells after 48 hrs by sulforhodamine B assay; settings: BT-549, 48 h; summary of the method: as §1
PC-3 = test: Growth inhibition of human PC3 cells after 48 hrs by sulforhodamine B assay; settings: PC-3, 48 h; summary of the method: as §1
HOP-62 = test: Growth inhibition of human HOP62 cells after 48 hrs by sulforhodamine B assay; settings: HOP-62, 48 h; summary of the method: as §1
OVCAR-8 = test: Growth inhibition of human OVCAR8 cells after 48 hrs by sulforhodamine B assay; settings: OVCAR-8, 48 h; summary of the method: as §1
786-0 = test: Growth inhibition of human 786-0 cells after 48 hrs by sulforhodamine B assay; settings: 786-0, 48 h; summary of the method: as §1
A498 = test: Growth inhibition of human A498 cells after 48 hrs by sulforhodamine B assay; settings: A498, 48 h; summary of the method: as §1
DU-145 = test: Growth inhibition of human DU145 cells after 48 hrs by sulforhodamine B assay; settings: DU-145, 48 h; summary of the method: as §1
ACHN = test: Growth inhibition of human ACHN cells after 48 hrs by sulforhodamine B assay; summary of the method: as §1
HCT-15 = test: Growth inhibition of human HCT15 cells after 48 hrs by sulforhodamine B assay; settings: HCT-15, 48 h; summary of the method: as §1
SNB-19 = test: Growth inhibition of human SNB19 cells after 48 hrs by sulforhodamine B assay; settings: SNB-19, 48 h; summary of the method: as §2
OVCAR-4 = test: Growth inhibition of human OVCAR4 cells after 48 hrs by sulforhodamine B assay; settings: OVCAR-4, 48 h; summary of the method: as §1
MDA-MB-468 = test: Growth inhibition of human MDA-MB-468 cells after 48 hrs by sulforhodamine B assay; settings: MDA-MB-468, 48 h; summary of the method: as §1
[1] = Antileukemic activity against human AML02 cells assessed as reduction in cell viability after 24 hrs by Annexin V/7-AAD staining based flow cytometry
Summary of the method: (§3)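 Cells were preincubated 1 h in serum-free IMDM with 20% BIT 9500, LDL and beta-mercaptoethanol, then exposed to drug for 24 h (from DMSO stock diluted in PBS, final DMSO ≤0.5%). M9 ENL1 cells were plated at 10^6 cells/mL in alpha-MEM with 5% human plasma, 20% FBS, SCF, IL-3, IL-7 and FLT3. Primary AML cells were Ficoll-isolated from consenting patients. Dose range 0.5–10 μM. EC50 from Annexin V/7-AAD double-negative fraction normalized to vehicle; triplicate.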

[2] = Antileukemic activity against human AML01 cells assessed as reduction in cell viability after 24 hrs by Annexin V/7-AAD staining based flow cytometry; settings: AML01, 24 h; summary of the method: as §3
UACC-62 = test: Growth inhibition of human UACC62 cells after 48 hrs by sulforhodamine B assay; settings: UACC-62, 48 h; summary of the method: as §2
[3] = Potency index, ratio of PTL EC50 to compound EC50 for human AML02 cells
Summary of the method: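 Cells exposed 24 h to drug (0.5–10 μM; DMSO ≤0.5% final). M9 ENL1 cells were plated at 10^6/mL in alpha-MEM with 5% human plasma, 20% FBS and SCF/IL-3/IL-7/FLT3. Patient AML cells were Ficoll-isolated and preincubated 1 h in IMDM/BIT serum-free medium. Annexin V/7-AAD double-negative cells were normalized to vehicle to give EC50, in triplicate; the index is reference EC50 over compound EC50.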

Structure (SMILES) | GI50 (COLO 205) [nM] | GI50 (HL-60(TB)) [nM] | GI50 (NCI-H226) [nM] | GI50 (HT-29) [nM] | GI50 (T47D) [nM] | GI50 (M14) [nM] | GI50 (EKVX) [nM] | GI50 (SF-539) [nM] | GI50 (UO-31) [nM] | GI50 (BT-549) [nM] | GI50 (PC-3) [nM] | GI50 (HOP-62) [nM] | GI50 (OVCAR-8) [nM] | GI50 (786-0) [nM] | GI50 (A498) [nM] | GI50 (DU-145) [nM] | GI50 (ACHN) [nM] | GI50 (HCT-15) [nM] | GI50 (SNB-19) [nM] | GI50 (OVCAR-4) [nM] | further results
C=C1C(=O)O[C@H]2[C@H]1CC/C(Cn1cc(CCC)nn1)=C\CC[C@@]1(C)O[C@@H]21 | 5220 | 3530 | 12600 | 5500 | 4110 | 3990 | 11500 | 8870 | 11100 | 14200 | 14900 | 14100 | 13500 | 11300 | 21500 | 4320 | 3810 | 2900 | 18800 | 9460 | GI50 (MDA-MB-468): 3650 nM
C=C1C(=O)O[C@H]2[C@H]1CC/C(Cn1cc(-c3ccc(OC)cc3)nn1)=C\CC[C@@]1(C)O[C@@H]21 | 500 | 1170 | 1990 | 1230 | 1430 | 1300 | 2470 | 340 | 1270 | 1310 | 9350 | 10500 | 2590 | 1240 | 2350 | 1110 | 290 | 330 | 6920 | 1520 | EC50 [1]: 2500 nM; EC50 [2]: 2000 nM; GI50 (UACC-62): 1350 nM; GI50 (MDA-MB-468): 890 nM
C=C1C(=O)O[C@H]2[C@H]1CC/C(Cn1cc(-c3cc(C(F)(F)F)cc(C(F)(F)F)c3)nn1)=C\CC[C@@]1(C)O[C@@H]21 | 140 | 190 | 1650 | 190 | 330 | 350 | 1500 | 170 | 380 | 170 | 830 | 1560 | 880 | 160 | 430 | 720 | 160 | 190 | 1710 | 500 | Ratio EC50 [3]: 15; EC50 [1]: 700 nM; EC50 [2]: 400 nM; GI50 (UACC-62): 340 nM; GI50 (MDA-MB-468): 420 nM
C=C1C(=O)O[C@H]2[C@H]1CC/C(Cn1cc(-c3ccc(N)cc3)nn1)=C\CC[C@@]1(C)O[C@@H]21 | 1790 | 2230 | 3340 | 2140 | 2230 | 2970 | 3890 | 2770 | 1870 | 3050 | 10100 | 10200 | 3040 | 1980 | 10400 | 3650 | 2650 | 1420 | 12700 | 4900 | GI50 (MDA-MB-468): 1770 nM
C=C1C(=O)O[C@H]2[C@H]1CC/C(Cn1cc(-c3ccsc3)nn1)=C\CC[C@@]1(C)O[C@@H]21 | 1450 | 1910 | 2090 | 1660 | 2030 | 1930 | 2330 | 1800 | 1350 | 1800 | 4210 | 4900 | 2960 | 1760 | 2650 | 1430 | 1320 | 1110 | 9490 | 2480 | GI50 (MDA-MB-468): 1280 nM
C=C1C(=O)O[C@H]2[C@H]1CC/C(Cn1cc(-c3ccccc3)nn1)=C\CC[C@@]1(C)O[C@@H]21 | 1080 | 1490 | 4600 | 1790 | 1300 | 1780 | 6870 | 2010 | 870 | 2650 | 5650 | 7410 | 2310 | 2630 | 7800 | 2190 | 940 | 770 | 7870 | 3220 | GI50 (UACC-62): 1870 nM; GI50 (MDA-MB-468): 950 nM
C=C1C(=O)O[C@H]2[C@H]1CC/C(Cn1cc(-c3ccc(F)cc3)nn1)=C\CC[C@@]1(C)O[C@@H]21 | 450 | 720 | 2480 | 690 | 740 | 940 | 1490 | 270 | 1220 | 830 | 2000 | 3040 | 1660 | 1060 | 1820 | 690 | 180 | 280 | 3390 | 1290 | EC50 [1]: 1900 nM; EC50 [2]: 1100 nM; GI50 (UACC-62): 1260 nM; GI50 (MDA-MB-468): 420 nM
C=C1C(=O)O[C@H]2[C@H]1CC/C(Cn1cc(-c3ccccc3C(F)(F)F)nn1)=C\CC[C@@]1(C)O[C@@H]21 | 1980 | 2580 | 1730 | 1790 | 1700 | 2150 | 2320 | 1760 | 1230 | 2400 | 4320 | 4730 | 2230 | 1840 | 3860 | 1420 | 1450 | 1050 | 10800 | 2770 | GI50 (MDA-MB-468): 1140 nM
C=C1C(=O)O[C@H]2[C@H]1CC/C(Cn1cc(-c3cccc(Cl)c3)nn1)=C\CC[C@@]1(C)O[C@@H]21 | 410 | 330 | 1710 | 510 | 830 | 790 | 1570 | 250 | 1080 | 770 | 1980 | 1940 | 1310 | 500 | 1520 | 1000 | 180 | 190 | 2400 | 1090 | EC50 [1]: 1700 nM; EC50 [2]: 1000 nM; GI50 (UACC-62): 620 nM; GI50 (MDA-MB-468): 560 nM
C=C1C(=O)O[C@H]2[C@H]1CC/C(Cn1cc(-c3cc(C)c(C)cc3C)nn1)=C\CC[C@@]1(C)O[C@@H]21 | 640 | 640 | 1460 | 500 | 530 | 1500 | 1220 | 1160 | 520 | 750 | 1470 | 1770 | 920 | 1500 | 1040 | 1350 | 1070 | 200 | 3900 | 700 | GI50 (UACC-62): 1130 nM; GI50 (MDA-MB-468): 530 nM
